The list is not random: actives were taken first. Their share in the collection is about 2.5%.
EWS-Fli block – EWS/Fli transcriptional activity inhibition. A673 NR0B1-luciferase reporter, viability-normalised. inhibition, % at 12.6 µM. 0.67% of 350,000 active;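 active means mean inhibition of at least 50% after viability correction, with every replicate also passing that limit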;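 further: firefly luciferase signal divided by Alamar Blue viability fluorescence both relative to DMSO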
PAX8 inh HTS – inhibitors of PAX8 transcriptional activity in RMG-I cells; RMG-I TPO-luciferase reporter, SteadyGlo, 24 h; inhibition, % at 12.6 µM; 1.2% of 360,000 active; AID 652154;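 active means mean replicate inhibition at least 60% with every replicate also reaching 60%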;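 further: luciferase light reporting Pax8 driven TPO promoter activity; plate controls were median of neutral control wells for no effect and mitoxantrone controls for full effect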
FN deposit inh – fibronectin deposition inhibition; 0.086% of 350,000 active; inhibition, % at 12.6 µM; AH1F fibroblasts, Alexa488-fibronectin deposition fluorescence, overnight;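 active means mean inhibition across replicates of 30% or more, regardless of how many single replicates reach that level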;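 further: positive control wells lacked labelled fibronectin entirely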
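Material: AH1F fibroblast monolayer depositing Alexa488-labelled fibronectin into matrix | Input: 10000 AH1F cells/well | Medium: DMEM plus 2% serum, read in PBS | Reagent: Alexa488-fibronectin, 24 nM final in well | Compound dosing: One dose per compound, pinned | Schedule: 1 h adhesion, overnight exposure | Measured by: Fluorescence at 485 nm excitation, 525 nm emission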
MLL AF4-AF9 inh – inhibitors of human MLL-AF4/AF9 interaction. 0.47% of 350,000 active. inhibition, % at 10 µM. AlphaScreen, biotin-AF4 peptide binding to FLAG-AF9. P42568;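 active means every replicate reaching a set inhibition limit, whatever the replicate mean, cut at about 25% in these data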;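 further: 0% = plate neutral control median and 100% = total signal loss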
Target sequence (P42568 whole entry, looked up): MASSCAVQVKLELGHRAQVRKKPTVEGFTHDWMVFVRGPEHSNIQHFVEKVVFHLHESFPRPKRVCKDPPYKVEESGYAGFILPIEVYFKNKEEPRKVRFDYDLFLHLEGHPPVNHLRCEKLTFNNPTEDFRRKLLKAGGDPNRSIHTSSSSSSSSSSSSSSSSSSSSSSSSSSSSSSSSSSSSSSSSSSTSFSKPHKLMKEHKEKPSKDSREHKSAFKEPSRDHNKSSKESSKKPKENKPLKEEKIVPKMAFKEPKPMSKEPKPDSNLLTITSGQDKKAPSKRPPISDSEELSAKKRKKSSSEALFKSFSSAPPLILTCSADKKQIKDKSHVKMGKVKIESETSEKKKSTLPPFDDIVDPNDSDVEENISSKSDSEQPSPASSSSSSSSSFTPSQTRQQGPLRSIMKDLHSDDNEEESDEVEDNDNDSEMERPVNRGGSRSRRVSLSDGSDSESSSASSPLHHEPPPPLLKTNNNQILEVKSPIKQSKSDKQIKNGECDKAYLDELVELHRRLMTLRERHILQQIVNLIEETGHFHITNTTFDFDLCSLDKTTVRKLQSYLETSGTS
HIV Env fusion – inhibitors of HIV Env-mediated cell fusion. 1.1% of 360,000 active. AID 651610. inhibition, % at 12.3 µM. HeLa-JRFL Env/CEM21 cell fusion, luciferase;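 active means mean replicate inhibition score of at least 50 and every replicate individually at or above 50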;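 further: 0% = plate neutral controls and 100% = maraviroc near 300 nM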
Glyco luc inh – blocks N-linked glycosylation in D54 reporter cells. reporter increase, % at 12.5 µM. D54 ERlucT glycosylation luciferase reporter, 24 h; percent of 100 nM tunicamycin response. 0.23% of 360,000 active;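 active means mean luciferase reporter signal, scaled so untreated is 0 and the glycosylation-blocking control 100, at or above a set limit in every replicate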;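 further: luciferase carries N-glycosylation sites so blocking glycosylation raises the light; 0% = median of neutral control wells and 100% = median of 100 nM tunicamycin wells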
Starred values were filed as active, the others as inactive; ? = inconclusive; . = no result given; [ ] = dose if it differs, or a comment.

SMILES	EWS-Fli block	PAX8 inh HTS	FN deposit inh	MLL AF4-AF9 inh	HIV Env fusion	Glyco luc inh
COCC(=O)Nc1ccc2c(c1)[C@@H]1C[C@@H](CC(=O)NCCN3CCCCC3)O[C@@H](CO)[C@@H]1O2	4	5	-10	0	-23[16.7 µM]	.
CCc1nnc2n1N=C(c1ccc(Br)cc1)CS2	11	8	-1	-3	-3	3
C[C@@H]1CCCCO[C@H](CN(C)C(=O)Nc2ccc(C(F)(F)F)cc2)[C@@H](C)CN([C@@H](C)CO)C(=O)c2cc(NC(=O)Nc3ccc(C(F)(F)F)cc3)ccc2O1	-4	89*	-6	.	?	.
CC1=NN(c2cccc(C(=O)O)c2)C(=O)/C1=C\C=C/c1ccccc1	46	2	.	-8	-188	11
Cc1cc(N2CCN(C(=O)OC(C)(C)C)C[C@H]2C)ccc1N1CCS(=O)(=O)CC1	18	-16	-17	.	62*	.
COc1cc2oc(=O)cc(-c3ccc(-c4ccc(CO)cc4)cc3)c2c(OC)c1OC	-18	-19	.	7	118*	-9
Cc1cccc(-n2ncc3c(N(C)C4CCCCC4)ncnc32)c1	73*	47	-5	-16	-89	-19
CC(=O)c1ccc(-c2cnc3c(NC=O)cc(-c4ccccc4Oc4ccccc4)cn23)cc1	33	84*	18	3	56*	11
COc1ccccc1C#Cc1ccc([C@@H]2[C@@H](C#N)N(C(=O)C3CCCCC3)[C@H]2CO)cc1	0	89*	-2	1	18[16.7 µM]	.
CN(Cc1ccc(Cl)cc1Cl)C(=O)c1cccc(S(=O)(=O)N2CCN(c3ccccc3)CC2)c1	30	49	11	-1	90*	-8
CC1CC(Nc2ccccc2)c2ccccc2N1C(=O)c1ccccc1F (stereo not given)	63*	35	-3	4	9	8
O=C(CSc1nnc(-c2n[nH]c3ccccc23)n1-c1ccccc1)Nc1cccc(Cl)c1	.	33	-2	.	70*	-3
COc1ccc(/C=N/Nc2cc(N(C)C)nc(N(C)C)n2)cc1	-2	13	13	28*	-1	-1
COc1ccc(CNC(=O)c2cccc3c(-c4cccc(C(N)=O)c4)coc23)cc1OC	25	29	4	-1	27	60*
C[C@@H]1CN([C@H](C)CO)C(=O)c2cc(C#C[C@@H](C)O)cnc2O[C@@H]1CN(C)C(=O)Nc1ccc(C(F)(F)F)cc1	-6	0	-2	-3	-2[16.7 µM]	.
C[C@@H]1CN([C@H](C)CO)S(=O)(=O)c2ccc(-c3ccc(C#N)cc3)cc2O[C@H]1CN(C)Cc1ccccn1	53*	65*	.	6	-102[16.7 µM]	.
CCC1=Nc2cc(C(=O)NCc3ccco3)ccc2Sc2ccc(C)cc21	17	84*	-23	13	-147	11
Cc1noc(C)c1S(=O)(=O)N(C)C[C@H]1OCCCC[C@@H](C)Oc2ccc(NC(=O)Nc3ccc(C(F)(F)F)cc3)cc2C(=O)N([C@@H](C)CO)C[C@H]1C	1	.	.	-4	44[16.7 µM]	.
COc1ccc(C)cc1Nc1c2c(nc3ccccc13)CCC2	53*	47	2	7	-125	10
COc1ccc2c3c(n(C)c2c1)[C@@H](CO)N(C(C)=O)CC31CN(Cc2cccnc2)C1	21	.	.	-1	.	.
CC1CCN(C2=C(NS(=O)(=O)c3ccccc3)C(=O)c3ccccc3C2=O)CC1	-21	-1	3	57*	22	5
COC(=O)c1ccsc1NC(=O)CCS(=O)(=O)c1ccccc1	.	84*	-7	0	24	-9
COc1cccc(OCCn2cc(C(=O)c3ccco3)c3ccccc32)c1	.	.	7	.	66*	-2
C[C@H](CO)N1C[C@H](C)[C@H](CN(C)S(=O)(=O)c2ccc(Cl)cc2)Oc2ccc(NC(=O)Nc3ccc4c(c3)OCO4)cc2CC1=O	61*	.	-9	7	-206[16.7 µM]	.
C[C@H]1CCCCO[C@H](CN(C)CC2CC2)[C@@H](C)CN([C@@H](C)CO)C(=O)c2cc(NC(=O)Nc3ccccc3)ccc2O1	.	-1	.	16	-18[16.7 µM]	.
SMILES	EWS-Fli block	PAX8 inh HTS	FN deposit inh	MLL AF4-AF9 inh	HIV Env fusion	Glyco luc inh
COc1ccc(C2c3cc(OC)c(OC)cc3CCN2C(=O)c2cccc([N+](=O)[O-])c2)cc1OC (stereo not given)	2	-10	10	11	0	2
CC(=O)c1cccc(-c2ccnc3c2CC(C(=O)NCC2CCOCC2)O3)c1 (stereo not given)	66*	36	0	1	14	22
CCC(=O)Nc1ccc2c(c1)C(=O)N(C)C[C@@H](OC)[C@@H](C)CN(C(=O)c1ccncc1)[C@H](C)CO2	9	11	-4	1	-2[16.7 µM]	.
Cc1ccc2nc(-c3ccc4c(c3)OCCO4)cn2c1	22	87*	1	0	34	-19
COc1cccc(C#Cc2ccc3c(c2)O[C@@H](CN(C)C)[C@H](C)CN([C@H](C)CO)S3(=O)=O)c1	20	8	.	12	24[16.7 µM]	.
O=C(C[C@H]1C=C[C@@H](NS(=O)(=O)c2cccc(F)c2)[C@@H](CO)O1)NCc1ccc2c(c1)OCO2	-5	.	9	-2	-6[16.7 µM]	.
CCC(C)N(C(=O)c1csnn1)C(C(=O)NC1CCCC1)c1ccc(F)cc1 (stereo not given)	1	-5	0	0	26	0
COc1cc(-c2cc(-c3ccccc3)nc(SCC(=O)Nc3nccs3)c2C#N)cc(OC)c1OC	.	.	.	.	.	-1
CC(=O)Nc1ccc2c(c1)C(=O)N(C)[C@H]1CC[C@@H](CC(=O)NC3CCCCC3)O[C@@H]1CO2	4	0	-2	.	8[16.7 µM]	.
CCCOc1ccc(/C=N/Nc2ccccc2[N+](=O)[O-])c(O)c1	23	-111	-4	7	-78	-18
COc1ccc(CN(C)C[C@@H]2Oc3ccc(NC(=O)Nc4ccc(OC)cc4)cc3C(=O)N([C@H](C)CO)C[C@@H]2C)cc1	-10	-7	.	4	63*[16.7 µM]	.
CCOc1ccc2c(c1)C(C)=CC(C)(C)N2S(=O)(=O)c1ccc(F)cc1	62*	44	-1	-6	-2	9
CC(=O)c1cccc(-c2csc3ncnc(Sc4nnnn4C)c23)c1	-2	114*	13	-2	-185	-13
C[C@H]1CCCCO[C@H](CN(C)S(=O)(=O)c2ccccc2)[C@@H](C)CN([C@@H](C)CO)C(=O)c2cc(NS(=O)(=O)c3ccc(Cl)cc3)ccc2O1	13	100*	-13	-4	26[16.7 µM]	.
COc1ccc(C2=C(C=C(C#N)C#N)C(c3ccccc3C)c3ccccc3O2)cc1OC (stereo not given)	18	65*	-5	12	.	0
Cc1ccc(S(=O)(=O)Nc2ccc3c(c2)CC(=O)N([C@H](C)CO)C[C@H](C)[C@@H](CN(C)Cc2ccc(Cl)c(Cl)c2)O3)cc1	10	82*	-4	-1	11[16.7 µM]	.
C[C@H]1CN([C@@H](C)CO)C(=O)Cc2cc(NC(=O)Cc3ccccc3)ccc2O[C@@H]1CN(C)Cc1ccc(C(F)(F)F)cc1	.	29	-10	-2	-11[16.7 µM]	.
COc1ncnc2c1ncn2CCCNCCCN1CCCC1=O	2	72*	8	-1	22	0
O=C1CCCC2=C1C1(CCCCC1)N=C(Nc1nc3ccccc3o1)N2	.	12	-4	.	-81	47*
O=C(Cc1ccncc1)Nc1ccc2c(c1)[C@@H]1C[C@@H](CC(=O)N3CCCCC3)O[C@H](CO)[C@@H]1O2	2	-2	-13	-1	-16[16.7 µM]	.
